In PMC5723699 (Pharmacology Research & Perspectives, 2017):
Values after ≈ are worked out from the molar mass of the structure shown.

Columns and labels:
Safety and tolerability = conditions: for Subjects with drug‐related AEs / Application‐site erythema / Catheter‐site erythema / Contact dermatitis / Headache / Nasopharyngitis / Rash / Subjects with any AE: Part B; for Application‐site erythema / Catheter‐site erythema / Contact dermatitis / Headache / Nasopharyngitis / Rash / Subjects with any AE: 14 days (n = 9)
[1] = Part A single ascending dose blood pharmacokinetics; assay type: in vivo, human
CYP3A4 = experiment: Plasma 4β-hydroxycholesterol-to-cholesterol ratio as marker of CYP3A4 induction; conditions: following 14 days of dosing
RIPK1 = biological target: T1, RIPK1 (Homo sapiens, UniProt Q13546); experiment: RIPK1 target engagement; assay type: in vivo; conditions: Part A
T1 sequence (Q13546 1-671): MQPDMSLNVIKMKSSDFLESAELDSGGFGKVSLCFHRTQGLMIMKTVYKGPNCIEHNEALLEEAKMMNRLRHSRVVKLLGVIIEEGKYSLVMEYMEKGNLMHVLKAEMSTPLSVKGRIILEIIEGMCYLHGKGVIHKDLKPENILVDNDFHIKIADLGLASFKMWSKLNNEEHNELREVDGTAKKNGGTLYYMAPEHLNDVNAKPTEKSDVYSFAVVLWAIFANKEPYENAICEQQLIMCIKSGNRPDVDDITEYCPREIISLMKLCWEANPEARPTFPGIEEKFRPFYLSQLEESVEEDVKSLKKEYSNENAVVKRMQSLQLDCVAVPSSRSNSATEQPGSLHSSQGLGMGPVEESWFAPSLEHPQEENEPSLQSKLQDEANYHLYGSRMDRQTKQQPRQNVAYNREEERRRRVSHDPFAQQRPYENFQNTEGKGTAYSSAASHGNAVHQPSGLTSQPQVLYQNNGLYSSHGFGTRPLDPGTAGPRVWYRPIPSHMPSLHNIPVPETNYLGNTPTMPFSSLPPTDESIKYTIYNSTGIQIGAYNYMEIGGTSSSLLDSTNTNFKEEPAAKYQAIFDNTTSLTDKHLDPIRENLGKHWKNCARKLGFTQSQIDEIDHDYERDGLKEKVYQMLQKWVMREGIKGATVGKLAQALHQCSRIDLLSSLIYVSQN

Part B repeat-dose = assay type: in vivo, human; conditions: for AUC: male, human, in vivo, po, AUC0‐tau, plasma, oral, geometric mean (% CV)
MIP‐1α = experiment: Ex vivo whole blood challenge assay; assay type: cell-based, human
[2] = Analysis of metabolism in blood, plasma, urine and bile; assay type: in vivo, human
Procedure, shortened: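 Oral dosing in healthy volunteers. Urine collected at various time points. Bile sampled by Entero-Test in one Part B cohort on Days −1 and 7, about 2 h after the morning dose. Blood/water, plasma, urine and bile analysed for relative levels of parent drug and metabolites.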

SMILES: CN1C(=O)[C@@H](NC(=O)c2nnc(Cc3ccccc3)[nH]2)COc2ccccc21 [GSK2982772]
- Drug‐related AEs (total number) (Safety and tolerability; Part A, reported in 2 subjects, all of mild intensity): 3
- Subjects with drug‐related AEs (Safety and tolerability; 20 mg QD group): 3 subjects
- Application‐site erythema (Safety and tolerability; 20 mg QD): 0 n (%)
- Catheter‐site erythema (Safety and tolerability; 20 mg QD): 0 n (%)
- Contact dermatitis (Safety and tolerability; 20 mg QD): 1 (11) n (%)
- Headache (Safety and tolerability; 20 mg QD): 4 (44) n (%)
- Nasopharyngitis (Safety and tolerability; 20 mg QD): 0 n (%)
- Rash (Safety and tolerability; 20 mg QD): 0 n (%)
- Subjects with any AE (Safety and tolerability; 20 mg QD): 7 (78) n (%)
- Subjects with drug‐related AEs (Safety and tolerability; 60 mg BID group): 4 subjects
- Application‐site erythema (Safety and tolerability; 60 mg BID): 0 n (%)
- Catheter‐site erythema (Safety and tolerability; 60 mg BID): 2 (22) n (%)
- Contact dermatitis (Safety and tolerability; 60 mg BID): 5 (56) n (%)
- Headache (Safety and tolerability; 60 mg BID): 3 (33) n (%)
- Nasopharyngitis (Safety and tolerability; 60 mg BID): 1 (11) n (%)
- Rash (Safety and tolerability; 60 mg BID): 1 (11) n (%)
- Subjects with any AE (Safety and tolerability; 60 mg BID): 9 (100) n (%)
- Application‐site erythema (Safety and tolerability; 60 mg QD): 0 n (%)
- Catheter‐site erythema (Safety and tolerability; 60 mg QD): 1 (11) n (%)
- Contact dermatitis (Safety and tolerability; 60 mg QD): 3 (33) n (%)
- Headache (Safety and tolerability; 60 mg QD): 0 n (%)
- Nasopharyngitis (Safety and tolerability; 60 mg QD): 0 n (%)
- Rash (Safety and tolerability; 60 mg QD): 3 (33) n (%)
- Subjects with any AE (Safety and tolerability; 60 mg QD): 6 (67) n (%)
- Application‐site erythema (Safety and tolerability; 120 mg BID): 2 (22) n (%)
- Catheter‐site erythema (Safety and tolerability; 120 mg BID): 0 n (%)
- Contact dermatitis (Safety and tolerability; 120 mg BID): 0 n (%)
- Headache (Safety and tolerability; 120 mg BID): 1 (11) n (%)
- Nasopharyngitis (Safety and tolerability; 120 mg BID): 3 (33) n (%)
- Rash (Safety and tolerability; 120 mg BID): 0 n (%)
- Subjects with any AE (Safety and tolerability; 120 mg BID): 6 (67) n (%)
- AEs involving clinical laboratory or electrocardiogram abnormalities (Safety and tolerability; any part of the study): no AEs involving clinical laboratory abnormalities or electrocardiogram abnormalities were reported
- Serious AEs, suicidality or deaths (Safety and tolerability; any part of the study): No serious AEs, suicidality or deaths were reported
- Overall safety and tolerability (Safety and tolerability; single and repeat doses, healthy adult male volunteers): generally safe and well tolerated
- Vital signs, physical, neurological examinations, respiratory assessments (Safety and tolerability; whole study): no clinically significant abnormal findings
- Time to C max ([1]; blood, single dose 10 mg capsule, fasted): 1.5 h
- Median time to C max ([1]; blood, single dose 0.1, 0.5 and 2.5 mg in solution, fasted): ≤ 1 h
- Time to C max ([1]; blood, single dose 120 mg capsule, fasted): 2.5 h
- Dose linearity of kinetics ([1]; dose range 0.1‐120 mg): approximately linear kinetics
- half-life ([1]; male, human, whole blood, oral): ~6 h
- CYP3A4 induction (CYP3A4): no evidence of CYP3A4 induction
- Percent TE (RIPK1; 1.5 hours postdose, single doses of 10 mg and above): > 90%
- Percent TE (>90% level) (RIPK1; 8 hours postdose, single doses of 40 mg and above): sustained
- Percent TE (RIPK1; 48 hours postdose, all dose groups): negligible
- AUC (Part B repeat-dose; 20 mg, 20 mg QD, Day 1): 1160 ng·h/mL
- AUC (Part B repeat-dose; 20 mg, 20 mg QD, Day 14): 1140 ng·h/mL
- AUC (Part B repeat-dose; 60 mg, 60 mg BID, Day 1): 4330 ng·h/mL
- AUC (Part B repeat-dose; 60 mg, 60 mg BID, Day 14): 3100 ng·h/mL
- AUC (Part B repeat-dose; 60 mg, 60 mg QD, Day 14): 2590 ng·h/mL
- AUC (Part B repeat-dose; 120 mg, 120 mg BID, Day 1): 7050 ng·h/mL
- AUC (Part B repeat-dose; 120 mg, 120 mg BID, Day 14): 6990 ng·h/mL
- Attainment of steady state (trough plasma predose concentration Days 2 to 14) (Part B repeat-dose; repeat dosing): reached a plateau by Day 2
- IC50 (MIP‐1α; Homo sapiens, read-out: Concentration needed to elicit a half‐maximal response in all assays, all assays (MIP‐1α, MIP‐1β, TE)): ~1.4 ng/mL (≈ 3.71 nM)
- Inhibition (mean of MIP‐1α and MIP‐1β) (MIP‐1α; Part B Day 14, 60 mg and 120 mg BID, out to 24 hours posttreatment): maximal inhibition
- Inhibition (mean of MIP‐1α and MIP‐1β) (MIP‐1α; Part B Day 14, 1.5 hours and 8 hours postdose, all treatment groups): maximal inhibition
- Unchanged drug in urine ([2]; in vivo): trace levels
- Unchanged drug in blood and plasma extracts ([2]; single and repeat oral dosing, together with N‐glucuronide metabolite): major circulating drug‐related components
